Results published in ChEMBL document CHEMBL1129275, “Synthesis and in vitro and in vivo characteristics of an iodinated analogue of the beta-adrenoceptor antagonist carazolol” (J Med Chem, 1996).

Assays:
Oryctolagus cuniculus [1] = assay: Cerebral biodistribution pattern of [123I]- ligand was evaluated in thalamus of anesthetized rabbit after Intravenous injection of 50 uCi after 30 min; type: ADME, organism-based; conditions: in vivo, 0.5 h
Procedure, shortened: (§1)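 Male New Zealand white rabbits (2.5–3.5 kg), anesthetized with xylazine 5 mg/kg plus ketamine 30 mg/kg im, given 50 µCi radioligand (specific activity >5000 Ci/mmol) iv via ear vein. Euthanized at set times by pentobarbital 200 mg/kg im, n = 3/time point. Organs removed and weighed, gamma-counted, decay/weight corrected; expressed as % ID x kg body weight/g tissue, mean ± SEM.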

Oryctolagus cuniculus [2] = assay: Cerebral biodistribution pattern of [123I]- ligand was evaluated in thalamus of anesthetized rabbit after Intravenous injection of 50 uCi after 2 hr; type: ADME, organism-based; conditions: in vivo; procedure, shortened: as §1
Oryctolagus cuniculus [3] = assay: Biodistribution pattern of [123I]- ligand was evaluated in intestine of anesthetized rabbit after Intravenous injection of 50 uCi after 4 hr; type: ADME, organism-based; conditions: in vivo
Procedure, shortened: (§2)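 Male New Zealand white rabbits, 2.5–3.5 kg, anesthetized with 5 mg/kg xylazine plus 30 mg/kg ketamine im. Each received 50 uCi radioligand (specific activity > 5000 Ci/mmol) iv via ear vein. Animals were killed with 200 mg/kg pentobarbital im at the set time. Blood was drawn by intracardiac puncture and organs weighed. Gamma counting was decay-corrected, expressed as %ID x kg body weight/g tissue, mean ± SEM, n = 3/time point.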

Oryctolagus cuniculus [4] = assay: Biodistribution pattern of [123I]- ligand was evaluated in spleen of anesthetized rabbit after Intravenous injection of 50 uCi after 24 hr; type: ADME, organism-based; conditions: in vivo; procedure, shortened: as §1
Oryctolagus cuniculus [5] = assay: Cerebral biodistribution pattern of [123I]- ligand was evaluated in striatum of anesthetized rabbit after Intravenous injection of 50 uCi after 24 hr; type: ADME, organism-based; conditions: in vivo; procedure, shortened: as §1
Oryctolagus cuniculus [6] = assay: Biodistribution pattern of [123I]- ligand was evaluated in fat of anesthetized rabbit after Intravenous injection of 50 uCi after 5 min; type: ADME, organism-based, Adipose tissue; conditions: in vivo; procedure, shortened: as §2
Oryctolagus cuniculus [7] = assay: Cerebral biodistribution pattern of [123I]- ligand was evaluated in hypothalamus of anesthetized rabbit after Intravenous injection of 50 uCi after 4 hr; type: ADME, organism-based; conditions: in vivo; procedure, shortened: as §1
Oryctolagus cuniculus [8] = assay: Biodistribution pattern of [123I]- ligand was evaluated in muscle of anesthetized rabbit after Intravenous injection of 50 uCi after 1 hr; type: ADME, organism-based, Muscle tissue; conditions: in vivo; procedure, shortened: as §2
Oryctolagus cuniculus [9] = assay: Biodistribution pattern of [123I]- ligand was evaluated in lung of anesthetized rabbit after Intravenous injection of 50 uCi after 24 hr; type: ADME, organism-based; conditions: in vivo; procedure, shortened: as §2
Oryctolagus cuniculus [10] = assay: Biodistribution pattern of [123I]- ligand was evaluated in blood of anesthetized rabbit after Intravenous injection of 50 uCi after 2 hr; type: ADME, organism-based; conditions: in vivo; procedure, shortened: as §2
Oryctolagus cuniculus [11] = assay: Cerebral biodistribution pattern of [123I]- ligand was evaluated in frontal cortex of anesthetized rabbit after Intravenous injection of 50 uCi after 24 hr; type: ADME, organism-based; conditions: in vivo; procedure, shortened: as §1
Oryctolagus cuniculus [12] = assay: Cerebral biodistribution pattern of [123I]- ligand was evaluated in hypothalamus of anesthetized rabbit after Intravenous injection of 50 uCi after 24 hr; type: ADME, organism-based; conditions: in vivo; procedure, shortened: as §1
Oryctolagus cuniculus [13] = assay: Biodistribution pattern of [123I]- ligand was evaluated in right atrial muscle of anesthetized rabbit after Intravenous injection of 50 uCi after 1 hr; type: ADME, organism-based, Muscle tissue; conditions: in vivo; procedure, shortened: as §1
Oryctolagus cuniculus [14] = assay: Biodistribution pattern of [123I]- ligand was evaluated in kidney of anesthetized rabbit after Intravenous injection of 50 uCi after 6 hr; type: ADME, organism-based; conditions: in vivo; procedure, shortened: as §2
Oryctolagus cuniculus [15] = assay: Biodistribution pattern of [123I]- ligand was evaluated in lung of anesthetized rabbit after Intravenous injection of 50 uCi after 30 min; type: ADME, organism-based; conditions: in vivo, 0.5 h; procedure, shortened: as §2
Oryctolagus cuniculus [16] = assay: Biodistribution pattern of [123I]- ligand was evaluated in left atrial muscle of anesthetized rabbit after Intravenous injection of 50 uCi after 6 hr; type: ADME, organism-based, Muscle tissue; conditions: in vivo; procedure, shortened: as §2
Oryctolagus cuniculus [17] = assay: Biodistribution pattern of [123I]- ligand was evaluated in lung of anesthetized rabbit after Intravenous injection of 50 uCi after 6 hr; type: ADME, organism-based; conditions: in vivo; procedure, shortened: as §2
Oryctolagus cuniculus [18] = assay: Cerebral biodistribution pattern of [123I]- ligand was evaluated in pituitary gland of anesthetized rabbit after Intravenous injection of 50 uCi after 1 hr; type: ADME, organism-based; conditions: in vivo; procedure, shortened: as §1
Oryctolagus cuniculus [19] = assay: Cerebral biodistribution pattern of [123I]- ligand was evaluated in cerebellum of anesthetized rabbit after Intravenous injection of 50 uCi after 2 hr; type: ADME, organism-based; conditions: in vivo; procedure, shortened: as §1
Oryctolagus cuniculus [20] = assay: Biodistribution pattern of [123I]- ligand was evaluated in right ventricular muscle of anesthetized rabbit after Intravenous injection of 50 uCi after 4 hr; type: ADME, organism-based, Muscle tissue; conditions: in vivo; procedure, shortened: as §1
Oryctolagus cuniculus [21] = assay: Cerebral biodistribution pattern of [123I]- ligand was evaluated in striatum of anesthetized rabbit after Intravenous injection of 50 uCi after 2 hr; type: ADME, organism-based; conditions: in vivo; procedure, shortened: as §1
Oryctolagus cuniculus [22] = assay: Biodistribution pattern of [123I]- ligand was evaluated in right atrial muscle of anesthetized rabbit after Intravenous injection of 50 uCi after 6 hr; type: ADME, organism-based, Muscle tissue; conditions: in vivo; procedure, shortened: as §1
Oryctolagus cuniculus [23] = assay: Biodistribution pattern of [123I]- ligand was evaluated in lung of anesthetized rabbit after Intravenous injection of 50 uCi after 5 min; type: ADME, organism-based; conditions: in vivo; procedure, shortened: as §2
Oryctolagus cuniculus [24] = assay: Biodistribution pattern of [123I]- ligand was evaluated in blood of anesthetized rabbit after Intravenous injection of 50 uCi after 30 min; type: ADME, organism-based; conditions: in vivo, 0.5 h; procedure, shortened: as §2
Oryctolagus cuniculus [25] = assay: Biodistribution pattern of [123I]- ligand was evaluated in spleen of anesthetized rabbit after Intravenous injection of 50 uCi after 30 min; type: ADME, organism-based; conditions: in vivo, 0.5 h; procedure, shortened: as §1
Oryctolagus cuniculus [26] = assay: Biodistribution pattern of [123I]- ligand was evaluated in left atrial muscle of anesthetized rabbit after Intravenous injection of 50 uCi after 24 hr; type: ADME, organism-based, Muscle tissue; conditions: in vivo; procedure, shortened: as §2

ID x kg of body weight/g of tissue (Oryctolagus cuniculus [1]): < 0.1%
ID x kg of body weight/g of tissue (Oryctolagus cuniculus [2]): 0.05%
ID x kg of body weight/g of tissue (Oryctolagus cuniculus [3]): 0.06%
ID x kg of body weight/g of tissue (Oryctolagus cuniculus [4]): 0.03%
ID x kg of body weight/g of tissue (Oryctolagus cuniculus [5]): 0.02%
ID x kg of body weight/g of tissue (Oryctolagus cuniculus [6]): 0.008%
ID x kg of body weight/g of tissue (Oryctolagus cuniculus [7]): 0.03%
ID x kg of body weight/g of tissue (Oryctolagus cuniculus [8]): 0.07%
ID x kg of body weight/g of tissue (Oryctolagus cuniculus [9]): 0.18%
ID x kg of body weight/g of tissue (Oryctolagus cuniculus [10]): 0.01%
ID x kg of body weight/g of tissue (Oryctolagus cuniculus [11]): 0.01%
ID x kg of body weight/g of tissue (Oryctolagus cuniculus [12]): 0.02%
ID x kg of body weight/g of tissue (Oryctolagus cuniculus [13]): < 0.13%
ID x kg of body weight/g of tissue (Oryctolagus cuniculus [14]): 0.04%
ID x kg of body weight/g of tissue (Oryctolagus cuniculus [15]): < 1.74%
ID x kg of body weight/g of tissue (Oryctolagus cuniculus [16]): 0.1%
ID x kg of body weight/g of tissue (Oryctolagus cuniculus [17]): 0.71%
ID x kg of body weight/g of tissue (Oryctolagus cuniculus [18]): 0.11%
ID x kg of body weight/g of tissue (Oryctolagus cuniculus [19]): 0.15%
ID x kg of body weight/g of tissue (Oryctolagus cuniculus [20]): 0.12%
ID x kg of body weight/g of tissue (Oryctolagus cuniculus [21]): 0.07%
ID x kg of body weight/g of tissue (Oryctolagus cuniculus [22]): 0.07%
ID x kg of body weight/g of tissue (Oryctolagus cuniculus [23]): 5.75%
ID x kg of body weight/g of tissue (Oryctolagus cuniculus [24]): 0.02%
ID x kg of body weight/g of tissue (Oryctolagus cuniculus [25]): 0.41%
ID x kg of body weight/g of tissue (Oryctolagus cuniculus [26]): 0.03%
SMILES: CC(C)(/C=C/I)NC[C@H](O)COc1cccc2[nH]c3ccccc3c12
